Laboratory results published in article PMC2692962 (Journal of molecular biology, 2009).

Tests used:
[1] = molecular target: T1, NS3h_1b(con1) HCV helicase (Hepatitis C virus genotype 1b, UniProt Q9WMX2); test: Molecular beacon based helicase assay; format: biochemical; settings: for unwinding rate, % of that seen with ATP: 0.5 mM NTP analog, 2 mM MgCl2, initial rates; for Vmax, Michaelis-Menten / Km: data at or below 1 mM NTP; for Vmax, substrate inhibition model: global fit to equation (2); for Km: read-out: Km, Michaelis-Menten; for ability of divalent metal to support DNA unwinding: metal replacing Mg^2+; for DNA unwinding rate, times faster than ATP: 0.5 mM NTP, 2 mM MgCl2, 25 nM NS3h, 22 °C
[2] = molecular target: T1, NS3h_1b(con1) HCV helicase; test: Single-turnover MBHA; format: biochemical; settings: for Afast / kfast / Aslow / kslow: 0.5 mM NTP
How it was run: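 Enzyme (50 nM NS3h) and 10 nM 17 bp Cy5 beacon DNA substrate in 50 mM MOPS pH 6.5 with 4 mM MgCl2 were rapidly mixed 1:1 with 1.0 mM NTP plus 2 μM dT20 trap. Fluorescence gave substrate remaining, corrected against a substrate-free blank and pre-NTP signal. Product (5 nM minus remaining) was fit to a two-phase first-order equation. Three independent reactions were run.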

[3] = molecular target: T1, NS3h_1b(con1) HCV helicase; test: ATP hydrolysis assay; format: biochemical; settings: for ATP hydrolysis in the absence of RNA: no nucleic acid, 100 nM NS3h, versus rate without added metal; for ATP hydrolysis in the absence of RNA / ATP hydrolysis in the presence of RNA: 2 mM ATP, 37 °C; for ATP hydrolysis in the presence of RNA: 0.1 mg/ml poly(U), 15 nM NS3h; for ATP hydrolyzed for each 25 bp duplex separated: MBHA conditions, 25 nM NS3h, 1.25 mM metal; for ATP hydrolyzed for each 25 bp duplex separated / rate of ATP hydrolysis: 1 mM ATP; for rate of ATP hydrolysis: in MBHA, 25 nM NS3h_1b(con1), 1.25 mM metal chloride, triplicate; for ATP hydrolyzed in the time needed to separate a single base pair: steady state unwinding versus ATP hydrolysis, only divalent cation present
full-length NS3 = settings: ref Wardell et al.; cited from earlier work
HCV helicase [4] = settings: ref Kyono et al.; cited from earlier work
[5] = molecular target: T1, NS3h_1b(con1) HCV helicase; test: mantADP; format: binding; settings: FRET, metal replacing Mg^2+
HCV helicase [6] = settings: ref Locatelli et al.; cited from earlier work
[7] = 17 base pairs substrate, two-phase fit

T1 sequence (Q9WMX2 1192-1657): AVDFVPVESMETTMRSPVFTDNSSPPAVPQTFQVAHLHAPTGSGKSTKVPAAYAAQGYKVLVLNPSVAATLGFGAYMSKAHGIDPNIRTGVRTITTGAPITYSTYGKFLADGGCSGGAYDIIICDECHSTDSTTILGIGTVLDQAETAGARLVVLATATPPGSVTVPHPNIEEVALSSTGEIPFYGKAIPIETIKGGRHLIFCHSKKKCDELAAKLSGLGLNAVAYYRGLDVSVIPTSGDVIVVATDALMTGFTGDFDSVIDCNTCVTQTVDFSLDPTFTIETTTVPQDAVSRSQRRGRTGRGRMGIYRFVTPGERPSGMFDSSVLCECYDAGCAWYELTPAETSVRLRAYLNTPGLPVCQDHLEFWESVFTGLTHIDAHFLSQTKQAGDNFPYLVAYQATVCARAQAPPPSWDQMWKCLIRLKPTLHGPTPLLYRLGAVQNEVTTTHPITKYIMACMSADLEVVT

For `O=c1[nH]c(=O)c2ncn([C@@H]3O[C@H](COP(=O)(O)OP(=O)(O)OP(=O)(O)O)[C@@H](O)[C@H]3O)c2[nH]1` [XTP, Xanthosine triphosphate], the “unwinding rate, % of that seen with ATP” value [1] was 7%.
`[Cl-].[Na+]` [NaCl] gave an IC50 ([1]; read-out: IC50, inhibition of NS3h catalyzed DNA unwinding, MBHA, data not shown) of 15 mM.
For `Nc1nc2c(ncn2[C@@H]2O[C@H](COP(=O)(O)OP(=O)(O)OP(=O)(O)O)[C@@H](O)[C@H]2O)c(=O)[nH]1` [GTP], the “Vmax, Michaelis-Menten” value ([1]; 0.25 mM free Mg^2+) was 0.05 nM/min, the “Kii (GTP)” value ([1]; equation (3), GTP as non-competitive inhibitor of ATP fueled unwinding) was 0.65 mM and the “Vmax, substrate inhibition model” value ([1]; 0.25 mM free Mg^2+) was 0.41 nM/min. The Km ([1]; 0.25 mM free Mg^2+) was 410 µM, the “reaction amplitude, times less than in ATP fueled reactions” value ([2]; 17 base pair substrate) was 7 times and the Afast ([2]; 17 base pairs substrate) was 0.42 ± 0.03 nM. For the same compound, the kfast ([2]; 17 base pairs substrate) was 8.3 ± 1.9 min⁻¹, the Afast ([2]; 30 base pairs substrate) was 0.58 ± 0.08 nM and the Aslow ([2]; 30 base pairs substrate) was 0.11 ± 0.05 nM. It also gave a kfast ([2]; 30 base pairs substrate) of 0.61 ± 0.06 min⁻¹ and a kslow ([2]; 30 base pairs substrate) of 0.62 ± 0.08 min⁻¹.
With `Nc1ncnc2c1ncn2[C@@H]1O[C@H](COP(=O)([O-])OP(=O)([O-])OP(=O)(O)O)[C@@H](O)[C@H]1O.[Mg+2]` [Mg(ATP)^2−] the “maximal steady state unwinding rate” value ([1]; 25 nM NS3h) was 0.8 nM/min, the “Vmax for unwinding, times faster than Mg(GTP)^2−” value ([1]; Michaelis-Menten fit, data up to 1 mM Mg(NTP)^2−, 0.25 mM free Mg^2+) was 15 times and the kcat of unwinding ([1]; calculated from maximal steady state rate at 25 nM NS3h, assumes monomer) was 0.000533 s⁻¹.
In the case of `[N-]=[N+]=NC1C(O)C(COP(=O)(O)OP(=O)(O)OP(=O)(O)O)OC1n1cnc2c(N)ncnc21` (stereo not shown) [2′-azido-ATP], the “unwinding rate, % of that seen with ATP” value [1] is reported as 61%.
In the case of `[Ca+2]` [Ca^2+], the “ATP hydrolysis in the absence of RNA” value [3] is reported as “inhibited the rate of hydrolysis” and the “ability of divalent metal to support DNA unwinding” value (“ability of divalent metal” below) ([1]; data not shown) is reported as “did not support”.
For `Nc1ncnc2c1ncn2[C@H]1C[C@H](O)[C@@H](COP(=O)(O)OP(=O)(O)OP(=O)(O)O)O1` [dATP], the “unwinding relative to that observed with ATP” value (full-length NS3) is listed as 60% and the “use of dATP compared with ATP for unwinding” value (HCV helicase [4]) is listed as “used equally well”.
In the case of `[Cl-].[Cl-].[Mg+2]` [Mg^2+, MgCl2], the “ATP hydrolysis in the presence of RNA” value [3] is reported as “supported hydrolysis”, the “ATP hydrolyzed for each 25 bp duplex separated” value [3] is reported as “about 1,000 ATP” and the “rate of ATP hydrolysis” value [3] is reported as 629 ± 5.4 nM/min. For the same compound, the “ATP hydrolysis in the absence of RNA” value [3] was “enhanced hydrolysis” and the “ATP hydrolyzed in the time needed to separate a single base pair” value [3] was “about 40 ATP”.
In the case of `Nc1ncnc2c1ncn2[C@H]1CC[C@@H](CO[P@@](=O)(O)O[P@](=O)(O)OP(=O)(O)O)O1` [2′,3′-ddATP], the “DNA unwinding rate, times faster than ATP” value (“DNA unwinding rate” for short) [1] is reported as 2.7 fold.
With `Nc1ncnc2c1ncn2C1OC(COP(=O)([O-])OP(=O)([O-])OP(=O)([O-])[O-])C(O)C1O.[Mn+2]` (stereo not shown) [Mn(ATP)^2−] the “hydrolysis by the open form, times slower than Mg(ATP)^2−” value ([3]; enzyme not bound to RNA) was “at least 100 times”.
With `Nc1ncnc2c1ncn2[C@@H]1O[C@H](COP(=O)(O)OP(=O)(O)OP(=O)(O)O)[C@@H](O)[C@H]1F` [2′-F-ATP] the “unwinding rate, % of that seen with ATP” value [1] was 145%.
In the case of `Nc1ncnc2c1ncn2[C@@H]1O[C@H](COP(=O)(O)OP(=O)(O)OP(=O)(O)O)C[C@H]1O` [3′-dATP], the “DNA unwinding rate” value [1] is reported as 3 fold.
For `Nc1ncnc2c1ncn2[C@@H]1O[C@H](COP(=O)(O)OP(=O)(O)OP(=O)(O)O)[C@@H](O)[C@@H]1O` [2′-ara-ATP], the “unwinding rate, % of that seen with ATP” value [1] was “practically the same unwinding rates as ATP”.
For `[Cl-].[Cl-].[Zn+2]` [Zn^2+, ZnCl2], the “ATP hydrolysis in the presence of RNA” value [3] was “supported hydrolysis”, the “ATP hydrolysis in the absence of RNA” value [3] was “inhibited the rate of hydrolysis” and the “ability of divalent metal” value ([1]; data not shown) was “did not support”. The “formation of enzyme-metal-NTP complex” value [5] was “formed an enzyme-metal-NTP complex”.
For `[Cl][Mn][Cl]` [Mn^2+, MnCl2], the “ATP hydrolysis in the presence of RNA” value [3] was “supported hydrolysis”, the “ATP hydrolyzed for each 25 bp duplex separated” value [3] was “about 75 ATP” and the “rate of ATP hydrolysis” value [3] was 605 ± 4 nM/min. For the same compound, the “ATP hydrolysis in the absence of RNA” value [3] was “inhibited the rate of hydrolysis”, the “ATP hydrolyzed in the time needed to separate a single base pair” value [3] was 3 ATP and the “MBHA substrate unwound, times faster than with Mg^2+” value ([1]; 25 nM NS3h_1b(con1), 1 mM ATP, 1.25 mM MgCl2 or MnCl2) was “about 14 times”. For the same compound, the “ability of divalent metal” value ([1]; data not shown) was “could fuel unwinding” and the “formation of enzyme-metal-NTP complex” value [5] was “formed an enzyme-metal-NTP complex”.
In the case of `CO[C@@H]1[C@H](O)[C@@H](COP(=O)(O)OP(=O)(O)OP(=O)(O)O)O[C@H]1n1cnc2c(N)ncnc21` [2′-O-methyl-ATP], the “unwinding rate, % of that seen with ATP” value [1] is reported as 34%.
For `Nc1ncnc2c1ncn2[C@@H]1O[C@H](COP(=O)(O)OP(=O)(O)OP(=O)(O)O)[C@@H](O)[C@H]1O` [ATP], the “unwinding, times better than dATP” value (HCV helicase [6]) is listed as 100 times, the “Vmax, Michaelis-Menten” value ([1]; 0.25 mM free Mg^2+) is listed as 0.79 nM/min and the Vmax ([1]; equation (3), ATP and GTP both present) is listed as 1.6 nM/min. The “Vmax, substrate inhibition model” value ([1]; 0.25 mM free Mg^2+) was 10 nM/min, the Ki ([1]; read-out: Ki (ATP), equation (3), ATP and GTP both present) was 0.69 mM and the Km ([1]; 0.25 mM free Mg^2+) was 70 µM. It also gave an Afast ([2]; 17 base pairs substrate) of 3.1 ± 0.02 nM, a kfast ([2]; 17 base pairs substrate) of 8.4 ± 0.1 min⁻¹ and an Aslow [2, 7] of 0.70 ± 0.04 nM. For the same compound, the kslow [2, 7] was 0.28 ± 0.05 min⁻¹, the Afast ([2]; 30 base pairs substrate) was 1.8 ± 0.03 nM and the Aslow ([2]; 30 base pairs substrate) was 1.2 ± 0.03 nM. For the same compound, the kfast ([2]; 30 base pairs substrate) was 3.1 ± 0.1 min⁻¹ and the kslow ([2]; 30 base pairs substrate) was 0.46 ± 0.03 min⁻¹.
With `Cc1cn([C@H]2C[C@H](O)[C@@H](COP(=O)(O)OP(=O)(O)OP(=O)(O)O)O2)c(=O)[nH]c1=O` [dTTP] the “DNA unwinding rate” value [1] was “about 3 fold”, the “Vmax, Michaelis-Menten” value ([1]; 0.25 mM free Mg^2+) was 5.3 nM/min and the “Vmax, substrate inhibition model” value ([1]; 0.25 mM free Mg^2+) was 50 nM/min. For the same compound, the Km ([1]; 0.25 mM free Mg^2+) was 300 µM, the Afast ([2]; 17 base pairs substrate) was 3.4 ± 0.4 nM and the kfast ([2]; 17 base pairs substrate) was 9.1 ± 0.4 min⁻¹. The Aslow [2, 7] was 0.48 ± 0.03 nM, the kslow [2, 7] was 0.28 ± 0.06 min⁻¹ and the Afast ([2]; 30 base pairs substrate) was 2.6 ± 0.03 nM. For the same compound, the Aslow ([2]; 30 base pairs substrate) was 0.66 ± 0.02 nM, the kfast ([2]; 30 base pairs substrate) was 4.8 ± 0.3 min⁻¹ and the kslow ([2]; 30 base pairs substrate) was 0.50 ± 0.02 min⁻¹.
With `[Co+2]` [Co^2+] the “ATP hydrolysis in the presence of RNA” value [3] was “supported hydrolysis”, the “ATP hydrolysis in the absence of RNA” value [3] was “inhibited the rate of hydrolysis” and the “ability of divalent metal” value ([1]; data not shown) was “did not support”.
